Source: ChEMBL document CHEMBL4732035, “Design, synthesis, crystal structure and anti-plasmodial evaluation of tetrahydrobenzo[4,5]thieno[2,3-d]pyrimidine derivatives” (RSC Med Chem, 2021)

What was measured:
Plasmodium falciparum = experiment: Antiplasmodial activity against chloroquine-resistant Plasmodium falciparum W2 assessed as growth inhibition after 48 hrs by flow cytometer; type: functional, organism-based; conditions: W2, 48 h
Summary of the method: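 Ring-stage W2 cultures in microwells exposed 48 h to a range of compound concentrations, added from DMSO stocks. Parasites then fixed in 1% formaldehyde/PBS pH 7.4 (48 h, RT) and stained with YOYO-1 (1 nM) in 0.1% Triton X-100/PBS. Parasitemia counted by flow cytometry (forward scatter vs fluorescence). IC50 fitted from % parasitemia vs untreated controls (R2 >0.95).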

[1] = Selectivity index, ratio of IC50 for human HeLa cells to IC50 for chloroquine-resistant Plasmodium falciparum W2; type: toxicity; conditions: read-out: Selectivity Index
Summary of the method: (§1)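 Selectivity index is cell-line IC50 (A549 for line 2, HeLa for line 3) divided by W2 IC50. Cells grown in DMEM with 10% FBS, seeded at 1 × 10^4 per well and allowed to adhere 24 h at 37 °C. They were then exposed to graded concentrations for 24 h. MTT (4 mg/mL) was added for 4 h and formazan dissolved in DMSO. IC50 from log(inhibitor)-response fits, three independent experiments.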

[2] = Selectivity index, ratio of IC50 for human A549 cells to IC50 for chloroquine-resistant Plasmodium falciparum W2; type: toxicity; conditions: read-out: Selectivity Index; summary of the method: as §1
HeLa = experiment: Cytotoxicity against human HeLa cells assessed as reduction in cell viability preincubated for 24 hrs measured after 4 hrs by MTT assay; type: functional, cell-based
Summary of the method: (§2)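 Cells were grown in DMEM with 10% fetal bovine serum, seeded at 1 × 10^4 cells per well and left 24 h at 37 °C to adhere. A range of compound concentrations was added for 24 h. Medium was then removed, MTT solution (4 mg mL−1) added for 4 h, and formazan dissolved in DMSO. Survival was expressed against untreated wells, and IC50 was fitted by log(inhibitor)–response nonlinear regression from three independent experiments.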

A549 = experiment: Cytotoxicity against human A549 cells assessed as reduction in cell viability preincubated for 24 hrs measured after 4 hrs by MTT assay; type: functional, cell-based; summary of the method: as §2

SMILES | IC50 (Plasmodium falciparum) | selectivity ratio [1] | selectivity ratio [2] | IC50 (HeLa) | IC50 (A549)
COc1cccc(C(c2ccc(F)cc2)N2CCN(c3ncnc4sc5c(c34)CCCC5)CC2)c1O (stereo not drawn) | 2260 nM |  |  |  | 
Oc1ccccc1C(c1ccc(Cl)c(Cl)c1)N1CCN(c2ncnc3sc4c(c23)CCCC4)CC1 (stereo not drawn) | 752 nM | 13.7 | 15.3 | 10.3 µM | 11.5 µM
Oc1ccccc1C(c1ccc(C(F)(F)F)cc1)N1CCN(c2ncnc3sc4c(c23)CCCC4)CC1 (stereo not drawn) | 1370 nM |  |  |  | 
Oc1ccccc1C(c1ccc(OC(F)(F)F)cc1)N1CCN(c2ncnc3sc4c(c23)CCCC4)CC1 (stereo not drawn) | 1180 nM | 7.7 | 6.09 | 9.1 µM | 7.2 µM
COc1cccc(C(c2ccc(Cl)c(Cl)c2)N2CCN(c3ncnc4sc5c(c34)CCCC5)CC2)c1O (stereo not drawn) | 1340 nM |  |  |  | 
COc1cccc(C(c2ccc(F)c(Cl)c2)N2CCN(c3ncnc4sc5c(c34)CCCC5)CC2)c1O (stereo not drawn) | 1170 nM |  |  |  | 
COc1ccc(C(c2cccc(OC)c2O)N2CCN(c3ncnc4sc5c(c34)CCCC5)CC2)cc1 (stereo not drawn) | 6410 nM |  |  |  | 
COc1cccc(C(c2ccc(F)c(F)c2)N2CCN(c3ncnc4sc5c(c34)CCCC5)CC2)c1O (stereo not drawn) | 1130 nM |  |  |  | 
Oc1ccccc1C(c1ccc(F)c(Cl)c1)N1CCN(c2ncnc3sc4c(c23)CCCC4)CC1 (stereo not drawn) | 1060 nM | 6.03 | 8.01 | 6.4 µM | 8.5 µM
Oc1ccccc1C(c1ccc(F)c(F)c1)N1CCN(c2ncnc3sc4c(c23)CCCC4)CC1 (stereo not drawn) | 1040 nM | 12.3 | 8.43 | 12.7 µM | 8.7 µM
COc1cccc(C(c2ccc(C)cc2)N2CCN(c3ncnc4sc5c(c34)CCCC5)CC2)c1O (stereo not drawn) | 3960 nM |  |  |  | 
COc1cccc(C(c2ccc(C(F)(F)F)cc2)N2CCN(c3ncnc4sc5c(c34)CCCC5)CC2)c1O (stereo not drawn) | 749 nM | 9.59 | 9.86 | 7.1 µM | 7.3 µM
COc1cccc2c1C(=O)c1c(O)c3c(c(O)c1C2=O)C[C@@](O)(C(=O)CO)C[C@@H]3O[C@H]1C[C@H](N)[C@H](O)[C@H](C)O1 [DOXORUBICIN] |  |  |  | 5.7 µM | 5.5 µM
COc1ccc(C(c2ccccc2O)N2CCN(c3ncnc4sc5c(c34)CCCC5)CC2)cc1 (stereo not drawn) | 2420 nM |  |  |  | 
Cc1ccc(C(c2ccccc2O)N2CCN(c3ncnc4sc5c(c34)CCCC5)CC2)cc1 (stereo not drawn) | 1340 nM |  |  |  | 
COc1cccc(C(c2ccc(OC(F)(F)F)cc2)N2CCN(c3ncnc4sc5c(c34)CCCC5)CC2)c1O (stereo not drawn) | 1220 nM |  |  |  | 
Oc1ccccc1C(c1ccc(F)cc1)N1CCN(c2ncnc3sc4c(c23)CCCC4)CC1 (stereo not drawn) | 1620 nM |  |  |  | 
